Source: PubChem BioAssay
SR-BI DiI inh – blocks mouse SR-BI lipid uptake from DiI-HDL; Q61009; inhibition, % at 12.5 µM; 320,000 compounds, 0.96% hits; ldlA[mSR-BI] CHO cells, DiI-HDL uptake fluorescence, 3 h;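 active = mean replicate inhibition of at least 70% and a set share of replicates each scoring 70 or more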
AHR act – activators of human aryl hydrocarbon receptor; AHR-responsive luciferase reporter cells, luminescence; activation, % at 5 µM; AID 2796; P35869; 320,000 compounds, 2.5% hits; in the data active = activation above about 47%
Target sequence (P35869 whole entry, looked up): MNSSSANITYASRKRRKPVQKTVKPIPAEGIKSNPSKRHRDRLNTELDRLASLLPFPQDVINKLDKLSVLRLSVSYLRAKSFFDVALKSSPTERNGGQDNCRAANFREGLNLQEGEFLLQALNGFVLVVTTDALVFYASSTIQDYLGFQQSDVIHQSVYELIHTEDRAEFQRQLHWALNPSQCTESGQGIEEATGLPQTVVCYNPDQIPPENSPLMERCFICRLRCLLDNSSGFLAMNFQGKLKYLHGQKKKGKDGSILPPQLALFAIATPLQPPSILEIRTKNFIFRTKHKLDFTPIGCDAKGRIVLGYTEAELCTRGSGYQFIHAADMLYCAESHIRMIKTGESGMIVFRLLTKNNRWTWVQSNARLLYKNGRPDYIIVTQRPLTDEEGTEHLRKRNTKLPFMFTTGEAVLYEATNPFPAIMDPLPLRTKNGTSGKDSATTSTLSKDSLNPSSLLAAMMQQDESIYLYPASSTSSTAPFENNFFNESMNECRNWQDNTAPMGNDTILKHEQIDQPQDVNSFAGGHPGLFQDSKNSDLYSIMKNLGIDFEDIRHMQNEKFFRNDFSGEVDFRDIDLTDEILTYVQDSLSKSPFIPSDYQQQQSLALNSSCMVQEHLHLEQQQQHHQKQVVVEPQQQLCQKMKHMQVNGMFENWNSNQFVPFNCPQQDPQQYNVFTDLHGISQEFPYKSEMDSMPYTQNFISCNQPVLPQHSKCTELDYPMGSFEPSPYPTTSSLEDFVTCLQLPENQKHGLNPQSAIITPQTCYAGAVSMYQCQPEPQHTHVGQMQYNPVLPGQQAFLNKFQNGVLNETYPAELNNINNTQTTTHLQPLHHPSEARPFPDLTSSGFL
SR-BI uptake up – activators of SR-BI mediated HDL lipid uptake; CHO ldlA[mSR-BI] cells, DiI-HDL uptake fluorescence, 3 h; 100 = double the neutral-control signal; activation, % at 12.5 µM; 320,000 compounds, 0.096% hits;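 active = mean replicate activation of at least 60% and every replicate at or above 60%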
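Test system: SR-BI-overexpressing, LDLR-lacking CHO cells; Medium: Ham's F12 with 0.5% BSA, HEPES 25 mM, pH 7.4; Schedule: 3 h, 37 °C; Technique: bottom-read fluorescence, 550/595 nm.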
HIF act – HIF pathway transcriptional activation; U2OS HRE-luciferase reporter, luminescence; normalized: DMSO 0%, desferrioxamine 100%; activation, % at 7.5 µM (by protocol); 300,000 compounds, 0.32% hits; AID 1910;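 active = mean activation of at least 10% of the iron chelator positive control signal, with at least half of replicates also reaching 10%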
GAA850 FXN act – activators of GAA850 frataxin (FXN) promoter; activation, % at 6 µM; 360,000 compounds, 0.56% hits; HEK293 lucGAA850 FXN promoter luciferase reporter, 24 h; percent of 10 µM SAHA response; AID 540364;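 active = activation above the average of all compounds screened plus 3 SD, cutoff fixed separately per campaign, cut at about 7.5% in these data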
ABCB6 inh MLPCN – inhibitors of human ABC transporter ABCB6; Q9NP58; AID 602162; K562-ABCB6 porphyrin accumulation, flow cytometry, 1 h; active compounds read low; 360,000 compounds, 0.19% hits; fluorescence ratio to DMSO, % at 10 µM;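 active = fluorescence ratio to DMSO below 75%, the collection mean minus 3 SD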;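 note: signal is porphyrin accumulated inside mitochondria; lower ratio means ABCB6 inhibition with less porphyrin fluorescence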
ABCB6 inh CP1 – human ABCB6 transporter inhibition. shares compounds with ABCB6 inh MLPCN. K562-ABCB6 porphyrin accumulation, flow cytometry, 1 h; active compounds read low. ratio response (% of DMSO), % at 10 µM. 700 tested, under 10 active;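 active = repeat-averaged ratio response below 75% of DMSO, the collection mean minus 3 SD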;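 note: median porphyrin fluorescence at 575 nm with 488 nm excitation from mitochondria; lower ratio means less porphyrin signal so ABCB6 inhibition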
Of the large screens only hits and unclear results are named; the others gave an inactive call (follow-up assays come after a bar, where shown). An excerpt weighted towards active compounds, which were near 3.9% of everything screened.

COc1cccc(OC)c1C1=CC(=O)C[C@H](c2ccc3c(c2)OCO3)C1	none (no result: HIF act)
COc1ccc(NC(=O)CN2CCCCCC2)cc1OC	ABCB6 inh MLPCN 73 (no result: SR-BI DiI inh, SR-BI uptake up) | ABCB6 inh CP1 inactive
Cc1nn(-c2ccccc2)c(N)c1Sc1ccccc1[N+](=O)[O-]	ABCB6 inh MLPCN 46 | ABCB6 inh CP1 inactive
CC(=O)c1cn(N(C)c2ncc(C(F)(F)F)cc2Cl)c(=O)[nH]c1=O	none
COC(=O)c1ccc2nc(-c3ccc(OC)c(OC)c3)c(Cc3ccsc3)n2c1	none (no result: SR-BI DiI inh, AHR act, SR-BI uptake up, HIF act, GAA850 FXN act)
CC1(C)Oc2ccc3ccc(=O)oc3c2C[C@H]1O	ABCB6 inh MLPCN 68 | ABCB6 inh CP1 inactive
Cc1ccc2nc(-c3ccc(NC(=O)Cc4cccs4)cc3)[nH]c2c1	none (no result: HIF act)
CCOC(=O)c1c(NC(=O)c2nn(CC)cc2Br)sc(C)c1C	none (no result: HIF act)
Brc1ccc(-c2csc(N/N=C/c3ccco3)n2)cc1	none (no result: HIF act)
CCOc1ccc(S(=O)(=O)N(C)c2ccc(OCC(=O)NC3=NCCS3)cc2)cc1	none
COc1ccc(NC(=O)CSc2nnc(-c3ccccn3)n2N)c(OC)c1	ABCB6 inh MLPCN 73 | ABCB6 inh CP1 inactive
CCc1ccccc1NC(=O)CCCSc1nc2ccccc2s1	ABCB6 inh MLPCN 72 | ABCB6 inh CP1 inactive
COc1cc2c(c(OC)c1OC)-c1c(cc(OC)c(OC)c1OC)C[C@H](C)[C@H](C)C2	ABCB6 inh MLPCN 74 | ABCB6 inh CP1 inactive
O=C(CN1CCCCC1)Nc1cccc(Br)c1	ABCB6 inh MLPCN 69 | ABCB6 inh CP1 inactive
CC1(NCc2ccc(Cl)cc2)COP(=O)(NCc2ccccc2)OC1 (centres undefined)	none (no result: AHR act, HIF act)
CCN(CC)S(=O)(=O)c1cccc(-c2nnc(SCC(=O)NCCC3=CCCCC3)n2N)c1	ABCB6 inh MLPCN 71 | ABCB6 inh CP1 inactive
CCCC(=O)c1ccc(N2CCN(C(=O)c3ccccc3)CC2)c(F)c1	none (no result: HIF act)
CCc1cccc(C)c1NC(=O)Nc1ccc2c(c1)OCO2	none
O=C1C=C(c2ccc(OC(F)(F)F)cc2)C[C@@H](c2ccc(Cl)cc2)C1	ABCB6 inh MLPCN 74 (no result: HIF act) | ABCB6 inh CP1 inactive
Cc1c(C#N)c(NC(=O)C(C)C)n(Cc2ccccc2)c1C	ABCB6 inh MLPCN 74 | ABCB6 inh CP1 inactive
CC1(C)CC(=O)c2cc(C(=O)NC3CCSC3=O)c(=O)n(-c3ccc(Cl)cc3)c2C1 (centres undefined)	ABCB6 inh MLPCN 63 | ABCB6 inh CP1 inactive
COc1ccc(S(=O)(=O)N(Cc2nc3ccccc3c(=O)[nH]2)C2CCCC2)cc1	ABCB6 inh MLPCN 68 | ABCB6 inh CP1 inactive
Cc1ccc(NC(=O)CC2SCCNC2=O)cc1Cl (centres undefined)	ABCB6 inh MLPCN 67 | ABCB6 inh CP1 inactive
COc1ccc(S(=O)(=O)n2ccc(-c3ccc(OCCN(C)c4ccccn4)cc3)n2)cc1	ABCB6 inh MLPCN 73 | ABCB6 inh CP1 inactive
Cc1ccc(C)c(NC(=O)COc2coc(CN3CCc4ccccc4C3)cc2=O)c1	none
CCCCNC(=O)Nc1nnc(-c2ccccc2)o1	none
CC(C)(C)C(=O)Nc1sc2c(c1C#N)CCCCC2	none
Cc1nn(C)c(C)c1S(=O)(=O)N(CC(=O)NC1CCCCCC1)c1ccc(C(C)C)cc1	none
Cc1ccccc1CSCCNS(C)(=O)=O	ABCB6 inh MLPCN 44 | ABCB6 inh CP1 inactive
CC12CCC(C(=O)N(CCCCN3CCN(c4ccccn4)CC3)C1=O)C2(C)C (centres undefined)	ABCB6 inh MLPCN 58 | ABCB6 inh CP1 inactive
COc1ccc(/C=N/Nc2ncnc(Cl)c2N)cc1OC	none
O=C(Nc1ccccc1N1CCN(c2ccccc2)CC1)C12CC3CC(CC(C3)C1)C2	none
COc1ccccc1C(=O)Nc1ccnn1C1CCN(C(=O)c2ccoc2)CC1	ABCB6 inh MLPCN 74 | ABCB6 inh CP1 inactive
Cc1nn(C(C)(C)C)c(OC(=O)c2cccs2)c1S(=O)(=O)c1ccccc1	ABCB6 inh MLPCN 74 | ABCB6 inh CP1 inactive
Cc1cnc(NC(=O)c2sc(Nc3ccccc3)nc2N)o1	AHR act 55, ABCB6 inh MLPCN 19 | ABCB6 inh CP1 inactive
O=C(NCCc1csc(-c2cccnc2)n1)c1ccc(Cl)cc1	ABCB6 inh MLPCN 74 | ABCB6 inh CP1 inactive
O=C(C1CCN(S(=O)(=O)c2c(Cl)cccc2Cl)CC1)N1CCCCCCC1	ABCB6 inh MLPCN 72 | ABCB6 inh CP1 inactive
COc1ccccc1Oc1nc2c(c(=O)n(Cc3ccccc3F)c(=O)n2C)n1C	ABCB6 inh MLPCN 74 | ABCB6 inh CP1 inactive
Cc1ccc(NC(=O)COC(=O)CCCC2=NS(=O)(=O)c3ccccc3N2)cc1C	ABCB6 inh MLPCN 10 | ABCB6 inh CP1 inactive
CCCCCN(C(=O)CCC(=O)OCc1cccc(Cl)c1)c1c(N)n(CCCC)c(=O)[nH]c1=O	none
Cc1cc(C)c(C)c(OCC(=O)O/N=C(\N)c2ccccn2)c1	none
CC(=O)NCCC(=O)N1CCCC(N2CCN(c3cccc(Cl)c3)CC2)C1 (centres undefined)	SR-BI uptake up inconclusive
C=CCOC(=O)CSCC(NC(=O)OC(C)(C)C)C(=O)OCC (centres undefined)	none
COc1ccc(Br)cc1C(=O)Nc1ccc(NC(=O)c2ccco2)cc1	none
CN=C(Nc1cccnc1)c1cccc(C(F)(F)F)c1	none
O=C(NC(=S)Nc1ccccc1N1CCCCC1)c1ccccc1	none
CN(C)CCN1CCN(C2CN(Cc3cn(Cc4ccc(C(F)(F)F)cc4)nn3)S(=O)(=O)C2)CC1 (centres undefined)	none (no result: SR-BI DiI inh, AHR act, SR-BI uptake up, HIF act, GAA850 FXN act)
CCn1c(NCCO)nc2c(c1=O)C(C)(CC)Cc1ccccc1-2 (centres undefined)	none
CCOc1ccc(C2Nc3ccccc3NC3=C2C(=O)CC(C)(C)C3)cc1OC (centres undefined)	ABCB6 inh MLPCN 66 | ABCB6 inh CP1 inactive
CCOC(=O)N1CCN(CC(=O)Nc2ccc(C)cc2)CC1	ABCB6 inh MLPCN 72 | ABCB6 inh CP1 inactive
O=C(CCNS(=O)(=O)c1ccc(Br)cc1)NCc1ccc2c(c1)OCO2	ABCB6 inh MLPCN 62 | ABCB6 inh CP1 inactive
COc1ccc(-c2cc(C(=O)Nc3ccc(OC)c(OC)c3)[nH]n2)c(C)c1	ABCB6 inh MLPCN 70 (no result: SR-BI DiI inh, AHR act, SR-BI uptake up, HIF act) | ABCB6 inh CP1 inactive
O=C(COC(=O)CCCC1=NS(=O)(=O)c2ccccc2N1)Nc1ccc(Br)cc1	none | ABCB6 inh CP1 inactive
COc1ccc(Cl)cc1NC(=O)COC(=O)CCCC1=NS(=O)(=O)c2ccccc2N1	none | ABCB6 inh CP1 inactive
COC(=O)c1ccc(-c2ccc(F)cc2)nc1C	ABCB6 inh MLPCN 63 | ABCB6 inh CP1 inactive
CCC(NC(=O)c1cc(COc2ccc(C)nc2)on1)c1ccc(C)cc1 (centres undefined)	none
